# Active and inactive are the calls of the source. The rule behind the calls is not given here.
# How the values were obtained:
# Type in all cases: functional
# Salmonella paratyphi [1] = assay: Antimicrobial activity against Salmonella paratyphi incubated for 12 to 16 hrs by tube dilution method; conditions: Salmonella enterica subsp. enterica serovar Paratyphi A
# In short: (§1)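 Broth tube dilution, two-fold serial dilutions from 500 to 1.9 µg/mL plus a drug-free control tube. Each tube inoculated with 1 mL culture at OD 0.2 (~McFarland standard), 37 °C for 12-16 h. Turbidity compared with the control tube. MIC is the lowest concentration giving complete growth inhibition.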
# Micrococcus luteus [2] = assay: Antimicrobial activity against Micrococcus luteus at 1 mg/ml incubated for 20 to 30 mins followed by incubation for 24 hrs at 37 degC by agar plate method
# In short: (§2)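 Agar well diffusion on nutrient agar. Plates swabbed with 60 µL inoculum; 8 mm wells loaded with 100 µL of compound at 1.0 mg/mL. Held 20–30 min at 4 °C for diffusion, then 24 h at 37 °C. Inhibition zone diameter read in mm. Triplicate.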
# Salmonella typhi [3] = assay: Antimicrobial activity against Salmonella typhi incubated for 12 to 16 hrs followed by plating in nutrient agar by tube dilution method; conditions: Salmonella enterica subsp. enterica serovar Typhi
# In short: (§3)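 After 12-16 h at 37 °C in tube dilution (500 to 1.9 µg/mL; 1 mL inoculum at OD 0.2), the culture from each tube was plated on nutrient agar. MBC is the concentration at which cells are completely killed.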
# Salmonella paratyphi [4] = assay: Antimicrobial activity against Salmonella paratyphi incubated for 12 to 16 hrs followed by plating in nutrient agar by tube dilution method; conditions: Salmonella enterica subsp. enterica serovar Paratyphi A; in short: as §3
# Micrococcus luteus [5] = assay: Antimicrobial activity against Micrococcus luteus incubated for 12 to 16 hrs followed by plating in nutrient agar by tube dilution method
# In short: (§4)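 Tube dilution, serial from 500 to 1.9 µg/mL, plus drug-free control tube. Each tube inoculated with 1 mL culture at OD 0.2, incubated 37 °C for 12–16 h. MIC is the lowest concentration with no growth by turbidity. MBC is found by plating each tube on nutrient agar: the lowest concentration at which all cells are killed.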
# Salmonella paratyphi [6] = assay: Antimicrobial activity against Salmonella paratyphi at 1 mg/ml incubated for 20 to 30 mins followed by incubation for 24 hrs at 37 degC by agar plate method; conditions: Salmonella enterica subsp. enterica serovar Paratyphi A
# In short: (§5)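 Agar well diffusion on nutrient agar. Plates swabbed with 60 µL inoculum, 8 mm wells loaded with 100 µL sample at 1.0 mg/mL, streptomycin standard and control in separate wells. Plates held 20–30 min at 4 °C for diffusion, then 24 h at 37 °C. Zone diameter read in mm; triplicate.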
# Micrococcus luteus [7] = assay: Antimicrobial activity against Micrococcus luteus incubated for 12 to 16 hrs by tube dilution method; in short: as §4
# [8] = Anti-inflammatory activity at 50 ug/ml using bovine serum albumin and egg albumin proteins incubated at 37 degC for 20 mins and then heated to 95 degC for 20 mins by UV-visible Spectrophotometry based protein denaturation method
# In short: (§6)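 Albumin (bovine serum or egg) at 1% in 50 mM sodium phosphate buffer pH 6.4. Mixture is 0.1 ml test sample (1 mg/ml) plus 0.2 ml albumin, made to 5 ml with buffer. Held 37 °C for 20 min, then 95 °C for 20 min. Cooled to room temperature, turbidity read at 660 nm. % inhibition = (Abs control − Abs sample)/Abs control × 100. Triplicate, averaged.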
# Salmonella typhi [9] = assay: Antimicrobial activity against Salmonella typhi at 1 mg/ml incubated for 20 to 30 mins followed by incubation for 24 hrs at 37 degC by agar plate method; conditions: Salmonella enterica subsp. enterica serovar Typhi; in short: as §5
# Salmonella typhi [10] = assay: Antimicrobial activity against Salmonella typhi incubated for 12 to 16 hrs by tube dilution method; conditions: Salmonella enterica subsp. enterica serovar Typhi; in short: as §1
# Staphylococcus aureus = assay: Antimicrobial activity against Staphylococcus aureus at 1 mg/ml incubated for 20 to 30 mins followed by incubation for 24 hrs at 37 degC by agar plate method; in short: as §2
# [11] = Anti-inflammatory activity using bovine serum albumin and egg albumin proteins incubated at 37 degC for 20 mins and then heated to 95 degC for 20 mins by UV-visible Spectrophotometry based protein denaturation method; in short: as §6
# [12] = Anti-inflammatory activity at 100 ug/ml using bovine serum albumin and egg albumin proteins incubated at 37 degC for 20 mins and then heated to 95 degC for 20 mins by UV-visible Spectrophotometry based protein denaturation method; in short: as §6
Compound,MIC (Salmonella paratyphi [1]),diameter of the inhibition zone (DIZ) (Micrococcus luteus [2]),MBC (Salmonella typhi [3]),MBC (Salmonella paratyphi [4]),MBC (Micrococcus luteus [5]),diameter of the inhibition zone (DIZ) (Salmonella paratyphi [6]),MIC (Micrococcus luteus [7]),inhibition [8],diameter of the inhibition zone (DIZ) (Salmonella typhi [9]),MIC (Salmonella typhi [10]),diameter of the inhibition zone (DIZ) (Staphylococcus aureus),IC50 [11],inhibition [12]
[N-]=[N+]=NCc1cn(-c2ccccc2)nc1-c1ccccc1,inactive,inactive,inactive,inactive,inactive,inactive,inactive,inactive,inactive,inactive,inactive,Not Active,inactive
Clc1ccc(-n2cc(Cn3cc(-c4ccccc4)nn3)c(-c3ccccc3)n2)cc1,inactive,inactive,inactive,inactive,inactive,inactive,inactive,inactive,inactive,inactive,inactive,Not Active,inactive
COC(=O)c1nnn(Cc2cn(-c3ccccc3)nc2-c2ccc(C)cc2)c1C(=O)OC,inactive,inactive,inactive,inactive,inactive,inactive,inactive,inactive,inactive,inactive,inactive,Not Active,inactive
CCOC(=O)c1nnn(Cc2cn(-c3ccc(C)cc3)nc2-c2ccccc2)c1C(=O)OCC,inactive,inactive,inactive,inactive,inactive,inactive,inactive,inactive,inactive,inactive,inactive,Not Active,inactive
Nc1ccc(-c2cn(Cc3cn(-c4ccccc4)nc3-c3ccccc3)nn2)cc1,inactive,inactive,inactive,inactive,inactive,inactive,inactive,inactive,inactive,inactive,inactive,Not Active,inactive
COC(=O)c1nnn(Cc2cn(-c3ccc(C)cc3)nc2-c2ccccc2)c1C(=O)OC,inactive,inactive,inactive,inactive,inactive,inactive,inactive,inactive,inactive,inactive,inactive,Not Active,inactive
[N-]=[N+]=NCc1cn(-c2ccc(Cl)cc2)nc1-c1ccccc1,inactive,inactive,inactive,inactive,inactive,inactive,inactive,inactive,inactive,inactive,inactive,Not Active,inactive
Cc1ccc(-c2nn(-c3ccccc3)cc2Cn2cc(-c3ccccc3)nn2)cc1,inactive,inactive,inactive,inactive,inactive,inactive,inactive,inactive,inactive,inactive,inactive,Not Active,inactive
COc1ccc(-c2nn(-c3ccccc3)cc2CN=[N+]=[N-])cc1,inactive,inactive,inactive,inactive,inactive,inactive,inactive,inactive,inactive,inactive,inactive,Not Active,inactive
Cc1ccc(-c2cn(Cc3cn(-c4ccccc4)nc3-c3ccccc3)nn2)cc1,inactive,inactive,inactive,inactive,inactive,inactive,inactive,inactive,inactive,inactive,inactive,Not Active,inactive
COC(=O)c1nnn(Cc2cn(-c3ccccc3)nc2-c2ccccc2)c1C(=O)OC,inactive,inactive,inactive,inactive,inactive,inactive,inactive,inactive,inactive,inactive,inactive,Not Active,inactive
Cc1ccc(-n2cc(CN=[N+]=[N-])c(-c3ccccc3)n2)cc1C,inactive,inactive,inactive,inactive,inactive,inactive,inactive,inactive,inactive,inactive,inactive,Not Active,inactive
CCOC(=O)c1nnn(Cc2cn(-c3ccccc3)nc2-c2ccc(C)cc2)c1C(=O)OCC,inactive,inactive,inactive,inactive,inactive,inactive,inactive,inactive,inactive,inactive,inactive,Not Active,inactive
[N-]=[N+]=NCc1cn(-c2ccccc2)nc1-c1ccc(Cl)cc1,inactive,inactive,inactive,inactive,inactive,inactive,inactive,inactive,inactive,inactive,inactive,Not Active,inactive
